Results: ChEMBL document CHEMBL6096700, “Modulation of Mitochondria-Endoplasmic Reticulum Contacts (MERCs) by Small Molecules as a New Strategy for Restoring Lipid Metabolism in an Amyotrophic Lateral Sclerosis Model” (J Med Chem, 2025)
The source made the active and inactive calls. Where a SMILES comes first, the peptide text is derived from it. The star is where a group is joined. Cbz = O=C(OCc1ccccc1)*

What was measured:
HCT-116 [1] = assay: Induction of extracellular NBD-labeled cholesterol uptake in human HCT-116 cells at 1 uM incubated for 24 hrs followed by NBD-labeled cholesterol addition measured after 1 to 3 hrs by fluorescence based assay; assay type: functional, cell-based; conditions: time 25-27 hrs
How it was run: (§1)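 HCT116 cells seeded 24 h at 37 °C, 5% CO2, then treated with compound for 24 h. NBD-cholesterol added for 1 and 3 h. Cells washed three times with PBS, fluorescence read at 469/537 nm, compared with untreated cells. Mean ± SEM of three independent experiments.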

HCT-116 [2] = assay: Cytotoxicity against human HCT-116 cells assessed as cell viability at 1 uM incubated for 24 hrs by MTT assay; assay type: toxicity, cell-based; conditions: hct-116, 24 h
How it was run: (§2)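 HCT116 cells grown in phenol red-free McCoy's 5A with 10% FBS and 1% penicillin/streptomycin. Exposed 24 h to compound at 1, 5 or 10 μM. Viability measured by MTT reduction to formazan read by absorbance, expressed as percent of untreated controls. Safety threshold >80% viability. Mean ± SEM of three independent experiments.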

[3] = Modulation of mitochondria-endoplasmic reticulum contacts in human HCT-116 cells expressing MERLIN by BRET assay; assay type: functional, cell-based
How it was run: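 MERLIN-HCT116 BRET biosensor cells (RLuc8 donor, mVenus acceptor) seeded at 4500/well for 24 h, then treated with compound overnight. Coelenterazine h 5 μM added for 8 min in the dark, read at RT. BRET = acceptor/donor emission minus RLuc8-only background, with DMSO, RLuc8 and RLuc8-mVenus controls; plates kept if Z'>0.7.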

HCT-116 [4] = assay: Cytotoxicity against human HCT-116 cells assessed as cell viability at 5 uM incubated for 24 hrs by MTT assay; assay type: toxicity, cell-based; conditions: hct-116, 24 h; how it was run: as §2
[5] = Permeability of compound incubated for 2.5 hrs by PAMPA; assay type: ADME
How it was run: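 PAMPA-BBB: compounds in PBS/EtOH 70:30, pH 7.4, placed in a donor plate over a filter coated with porcine brain lipid in dodecane (20 mg/mL), with phosphate-buffer acceptor. Incubated 2 h 30 min at RT. Acceptor concentration read by absorbance at 2–5 wavelengths, three wells, two runs (mean ± SD). Ten reference drugs; CNS+ if Pe >4.4 × 10–6 cm s–1.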

Lymphoblastoid cell [6] = assay: Induction of lipid droplet formation in patient-derived lymphoblastoid cells at 5 uM incubated for 24 hrs by LipidTOX Green/DAPI staining based analysis; assay type: functional; conditions: Homo sapiens
How it was run: (§3)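 Control and sporadic ALS lymphoblastoid cells treated 24 h with compound at 5 μM or vehicle, fixed in 4% PFA, washed in PBS. Lipid droplets stained 2 h with LipidTOX Green, nuclei with DAPI. Confocal imaging and image-based quantification of >100 cells per condition; mean ± SEM.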

Lymphoblastoid cell [7] = assay: Induction of extracellular NBD-labeled cholesterol uptake in patient-derived Sporadic ALS lymphoblastoid cells at 5 uM incubated for 24 hrs followed by NBD-labeled cholesterol addition measured after 1 hr in presence of EZE by fluorescence based assay; assay type: functional; conditions: Homo sapiens, time 25.0 hrs
How it was run: (§4)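 Lymphoblastoid lines from controls (C100, C112) and sporadic ALS patients (E2, E4) treated 24 h with compound at 5 μM. BLT1, SSO or EZE (10 μM) added 15 min before NBD-cholesterol, which was left for 1 h. Cells washed three times with PBS, fluorescence read at 469/537 nm. Run in triplicate; mean ± SEM.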

Lymphoblastoid cell [8] = assay: Modulation of mitochondria-endoplasmic reticulum contacts in patient-derived Sporadic ALS lymphoblastoid cells at 5 uM incubated for 24 hrs by Seahorse XF analysis; assay type: functional, cell-based; conditions: Homo sapiens
Lymphoblastoid cell [9] = assay: Induction of extracellular NBD-labeled cholesterol uptake in patient-derived C9orf72-mutated familial ALS lymphoblastoid cells at 5 uM incubated for 24 hrs followed by NBD-labeled cholesterol addition measured after 1 hr by fluorescence based assay; assay type: functional; conditions: Homo sapiens, time 25.0 hrs
Lymphoblastoid cell [10] = assay: Induction of cholesteryl ester formation in patient-derived lymphoblastoid cells at 5 uM incubated for 24 hrs by Amplex assay; assay type: functional, cell-based; conditions: Homo sapiens
How it was run: (§5)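 Control and sporadic ALS lymphoblastoid cells treated 24 h with compound at 5 μM or vehicle. Lipids extracted from equal cell amounts with chloroform:methanol 2:1 (v/v). Organic phase dried, resuspended in assay buffer, and cholesteryl esters quantified with the Amplex cholesterol kit. Individual values reported.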

HCT-116 [11] = assay: Modulation of mitochondria-endoplasmic reticulum contacts in human HCT-116 cells at 25 uM incubated for 1 hr by TEM analysis; assay type: functional, cell-based
Lymphoblastoid cell [12] = assay: Restoration of mitochondrial cristae structure in patient-derived Sporadic ALS lymphoblastoid cells at 5 uM incubated for 24 hrs by TEM analysis; assay type: functional, cell-based; conditions: Homo sapiens
How it was run: (§6)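 Control and sporadic ALS lymphoblasts with or without compound (5 μM, 24 h) were fixed 4 h at 4 °C in 4% paraformaldehyde/2.5% glutaraldehyde in 0.1 M phosphate pH 7.3. Postfixed in osmium tetroxide/potassium ferrocyanide, acetone-dehydrated, Spurr-embedded. 60 nm sections stained with lead citrate and imaged by TEM at 80 kV.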

Lymphoblastoid cell [13] = assay: Induction of extracellular NBD-labeled cholesterol uptake in patient-derived Sporadic ALS lymphoblastoid cells at 5 uM incubated for 24 hrs followed by NBD-labeled cholesterol addition measured after 1 hr in presence of SSO by fluorescence based assay; assay type: functional; conditions: Homo sapiens, time 25.0 hrs; how it was run: as §4
Lymphoblastoid cell [14] = assay: Induction of cholesteryl ester formation in patient-derived Sporadic ALS lymphoblastoid cells at 5 uM incubated for 24 hrs by Amplex assay; assay type: functional, cell-based; conditions: Homo sapiens; how it was run: as §5
Lymphoblastoid cell [15] = assay: Induction of lipid droplet formation in patient-derived Sporadic ALS lymphoblastoid cells at 5 uM incubated for 24 hrs by TEM analysis; assay type: functional, cell-based; conditions: Homo sapiens; how it was run: as §6
Lymphoblastoid cell [16] = assay: Induction of lipid droplet formation in patient-derived Sporadic ALS lymphoblastoid cells at 5 uM incubated for 24 hrs by LipidTOX Green/DAPI staining based analysis; assay type: functional; conditions: Homo sapiens; how it was run: as §3
Lymphoblastoid cell [17] = assay: Improvement in spare respiratory capacity in patient-derived Sporadic ALS lymphoblastoid cells at 5 uM incubated for 24 hrs by Seahorse XF analysis; assay type: functional, cell-based; conditions: Homo sapiens
How it was run: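 Control and sALS lymphoblasts plated at 200,000 cells/well on poly-L-lysine and cultured 24 h ± compound (5 μM). Then moved to bicarbonate-free DMEM with 2 mM glutamine, 5 mM glucose, 2% FBS, 1 mM pyruvate and 5 mM HEPES pH 7.4, 1 h without CO2. Seahorse Mito Stress OCR: basal, oligomycin 1 μM, FCCP 3 μM, antimycin/rotenone 2.5 μM each. Four replicates, mean ± SEM.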

Lymphoblastoid cell [18] = assay: Induction of extracellular NBD-labeled cholesterol uptake in patient-derived Sporadic ALS lymphoblastoid cells at 5 uM incubated for 24 hrs followed by NBD-labeled cholesterol addition measured after 1 hr in presence of […] by fluorescence based assay; assay type: functional; conditions: Homo sapiens, time 25.0 hrs; how it was run: as §4
Lymphoblastoid cell [19] = assay: Induction of extracellular NBD-labeled cholesterol uptake in patient-derived lymphoblastoid cells at 5 uM incubated for 24 hrs followed by NBD-labeled cholesterol addition measured after 1 hr in presence of SSO by fluorescence based assay; assay type: functional; conditions: Homo sapiens, time 25.0 hrs
Lymphoblastoid cell [20] = assay: Induction of extracellular NBD-labeled cholesterol uptake in patient-derived Sporadic ALS lymphoblastoid cells at 5 uM incubated for 24 hrs followed by NBD-labeled cholesterol addition measured after 1 hr by fluorescence based assay; assay type: functional; conditions: Homo sapiens, time 25.0 hrs
Lymphoblastoid cell [21] = assay: Induction of extracellular NBD-labeled cholesterol uptake in patient-derived lymphoblastoid cells at 5 uM incubated for 24 hrs followed by NBD-labeled cholesterol addition measured after 1 hr in presence of […] by fluorescence based assay; assay type: functional; conditions: Homo sapiens, time 25.0 hrs
Lymphoblastoid cell [22] = assay: Induction of extracellular NBD-labeled cholesterol uptake in patient-derived lymphoblastoid cells at 5 uM incubated for 24 hrs followed by NBD-labeled cholesterol addition measured after 1 hr in presence of EZE by fluorescence based assay; assay type: functional; conditions: Homo sapiens, time 25.0 hrs
HCT-116 [23] = assay: Induction of extracellular NBD-labeled cholesterol uptake in human HCT-116 cells at 5 uM incubated for 24 hrs followed by NBD-labeled cholesterol addition measured after 3 hrs by fluorescence based assay; assay type: functional, cell-based; conditions: time 27.0 hrs; how it was run: as §1
Lymphoblastoid cell [24] = assay: Induction of extracellular NBD-labeled cholesterol uptake in patient-derived SOD1 ALS lymphoblastoid cells at 5 uM incubated for 24 hrs followed by NBD-labeled cholesterol addition measured after 1 hr by fluorescence based assay; assay type: functional; conditions: Homo sapiens, time 25.0 hrs

Row | SMILES | Activity (HCT-116 [1]) | Activity (HCT-116 [2]) | EC50 [3] | permeability [5] | further results
1 | O=C(Nc1ccc([N+](=O)[O-])cc1F)c1cc(Cl)ccc1O | inactive | Non-toxic | 5.64 µM | – | –
2 | O=C(Nc1ccc([N+](=O)[O-])cc1)c1cccc2ccccc12 | – | – | 21.7 µM | – | –
3 | CC(C)C[C@@H](C=O)NC(=O)[C@H](CC(C)C)NC(=O)[C@H](CC(C)C)NC(=O)OCc1ccccc1 [MG-132] (Cbz-Leu-Leu-Leu-aldehyde) | – | – | 13.7 µM | – | –
4 | O=C(Nc1cccc([N+](=O)[O-])c1)c1cc(Cl)ccc1O | inactive | Non-toxic | 8.32 µM | Permeable | Activity (HCT-116 [4]): Non-toxic
5 | O=C(Nc1ccc(F)cc1)c1cc(Cl)ccc1O | – | – | 20.2 µM | – | –
6 | N#Cc1ccc(NC(=O)c2cc(Cl)ccc2O)cc1 | inactive | Non-toxic | 9.7 µM | Permeable | Activity (HCT-116 [4]): Non-toxic
7 | CNC(=O)c1ccc(NC(=O)c2cc(Cl)ccc2O)cc1 | – | – | 10.2 µM | – | –
8 | O=C(Nc1ccc([N+](=O)[O-])cc1Cl)c1cccc2ccccc12 | – | – | 3.34 µM | – | –
9 | O=C(Nc1ccc([N+](=O)[O-])cc1Cl)c1cc(Cl)ccc1O [NICLOSAMIDE] | inactive | Non-toxic | 5.68 µM | – | –
10 | O=C(Nc1ccccc1)c1cc(Cl)ccc1O | inactive | Non-toxic | – | Permeable | Activity (Lymphoblastoid cell [6]): Active; Activity (Lymphoblastoid cell [7]): Active; Activity (Lymphoblastoid cell [8]): Active; Activity (HCT-116 [4]): Non-toxic; Activity (Lymphoblastoid cell [9]): Active; Activity (Lymphoblastoid cell [10]): Active; Activity (HCT-116 [11]): Active; Activity (Lymphoblastoid cell [12]): Active; Activity (Lymphoblastoid cell [13]): Active; Activity (Lymphoblastoid cell [14]): Active; Activity (Lymphoblastoid cell [15]): Active; Activity (Lymphoblastoid cell [16]): Active; Activity (Lymphoblastoid cell [17]): Active; Activity (Lymphoblastoid cell [18]): Not active; The Result Suggests That Cell Surface Hdl Scavenger Receptor B, Type 1 (Sr-B1) May Be Involved In Mechanism Of Action; Activity (Lymphoblastoid cell [19]): Active; Activity (Lymphoblastoid cell [20]): Active; Activity (Lymphoblastoid cell [21]): Not active; The Result Suggests That Cell Surface Hdl Scavenger Receptor B, Type 1 (Sr-B1) May Be Involved In Mechanism Of Action; Activity (Lymphoblastoid cell [22]): Active; Activity (HCT-116 [23]): Active; Activity (Lymphoblastoid cell [24]): inactive
11 | O=C(Nc1ccc([N+](=O)[O-])cc1)c1cc(Cl)ccc1O | inactive | – | 2.44 µM | Permeable | –
